The molecules below were run on Staphylococcus aureus (assay: Antimicrobial activity against extended spectrum beta-lactamases-producing methicillin-sensitive Staphylococcus aureus 10-13 after 18-24 hrs by two-fold serial dilution method).
Assay type: functional
Procedure, shortened: (§1)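 Agar-medium twofold serial dilution against Gram-positive and Gram-negative strains; MIC taken as the lowest compound concentration giving complete inhibition of bacterial growth after incubation at 35 °C for 18-24 h.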

Question: How did the MIC turn out when `C[C@H]1COc2c(N3CCN(C)CC3)c(F)cc3c(=O)c(C(=O)O)cn1c23.C[C@H]1COc2c(N3CCN(C)CC3)c(F)cc3c(=O)c(C(=O)O)cn1c23.O` [LEVOFLOXACIN] was run?
Answer: 0.5 µg/mL

These molecules were tested on Pseudomonas aeruginosa (assay: Antimicrobial activity against extended spectrum beta-lactamases-producing Pseudomonas aeruginosa 10-9 after 18-24 hrs by two-fold serial dilution method).
Assay type: functional
Procedure, shortened: as §1

Question: `C[C@H]1COc2c(N3CCN(C)CC3)c(F)cc3c(=O)c(C(=O)O)cn1c23.C[C@H]1COc2c(N3CCN(C)CC3)c(F)cc3c(=O)c(C(=O)O)cn1c23.O` [LEVOFLOXACIN] was tested. Which MIC did it give?
Answer: 0.25 µg/mL

What follows are molecules tested on Staphylococcus epidermidis (assay: Antimicrobial activity against extended spectrum beta-lactamases-producing methicillin-sensitive Staphylococcus epidermidis 10-15 after 18-24 hrs by two-fold serial dilution method).
Assay type: functional
Procedure, shortened: as §1

Question: With `C[C@H]1COc2c(N3CCN(C)CC3)c(F)cc3c(=O)c(C(=O)O)cn1c23.C[C@H]1COc2c(N3CCN(C)CC3)c(F)cc3c(=O)c(C(=O)O)cn1c23.O` [LEVOFLOXACIN] as the molecule, how does the MIC read?
Answer: 128 µg/mL

What follows are molecules tested on Klebsiella pneumoniae (assay: Antimicrobial activity against extended spectrum beta-lactamases-producing Klebsiella pneumoniae 10-1 after 18-24 hrs by two-fold serial dilution method).
Assay type: functional
Procedure, shortened: as §1

Question: `C[C@H]1COc2c(N3CCN(C)CC3)c(F)cc3c(=O)c(C(=O)O)cn1c23.C[C@H]1COc2c(N3CCN(C)CC3)c(F)cc3c(=O)c(C(=O)O)cn1c23.O` [LEVOFLOXACIN] was tested. Which MIC did it give?
Answer: 8 µg/mL

What follows are molecules tested on Pseudomonas aeruginosa (assay: Antimicrobial activity against extended spectrum beta-lactamases-producing Pseudomonas aeruginosa 10-15 after 18-24 hrs by two-fold serial dilution method).
Assay type: functional
Procedure, shortened: as §1

Question: How did the MIC turn out when `C[C@H]1COc2c(N3CCN(C)CC3)c(F)cc3c(=O)c(C(=O)O)cn1c23.C[C@H]1COc2c(N3CCN(C)CC3)c(F)cc3c(=O)c(C(=O)O)cn1c23.O` [LEVOFLOXACIN] was run?
Answer: 0.5 µg/mL

These molecules were tested on Enterococcus faecalis (assay: Antimicrobial activity against Enterococcus faecalis 10-7 after 18-24 hrs by two-fold serial dilution method).
Assay type: functional
Procedure, shortened: as §1

Question: With `C[C@H]1COc2c(N3CCN(C)CC3)c(F)cc3c(=O)c(C(=O)O)cn1c23.C[C@H]1COc2c(N3CCN(C)CC3)c(F)cc3c(=O)c(C(=O)O)cn1c23.O` [LEVOFLOXACIN] as the molecule, how does the MIC read?
Answer: 16 µg/mL

These molecules were tested on Staphylococcus aureus (assay: Antimicrobial activity against extended spectrum beta-lactamases-producing methicillin-sensitive Staphylococcus aureus 10-14 after 18-24 hrs by two-fold serial dilution method).
Assay type: functional
Procedure, shortened: as §1

Question: For `C[C@H]1COc2c(N3CCN(C)CC3)c(F)cc3c(=O)c(C(=O)O)cn1c23.C[C@H]1COc2c(N3CCN(C)CC3)c(F)cc3c(=O)c(C(=O)O)cn1c23.O` [LEVOFLOXACIN], which MIC is on record?
Answer: 0.25 µg/mL

What follows are molecules tested on Klebsiella pneumoniae (assay: Antimicrobial activity against Klebsiella pneumoniae 10-2 after 18-24 hrs by two-fold serial dilution method).
Assay type: functional
Procedure, shortened: as §1

Question: With `C[C@H]1COc2c(N3CCN(C)CC3)c(F)cc3c(=O)c(C(=O)O)cn1c23.C[C@H]1COc2c(N3CCN(C)CC3)c(F)cc3c(=O)c(C(=O)O)cn1c23.O` [LEVOFLOXACIN] as the molecule, how does the MIC read?
Answer: 32 µg/mL

Each molecule was assayed on Staphylococcus epidermidis (assay: Antimicrobial activity against extended spectrum beta-lactamases-producing methicillin-resistant Staphylococcus epidermidis 10-10 after 18-24 hrs by two-fold serial dilution method).
Assay type: functional
Procedure, shortened: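 Agar twofold serial dilution MIC against clinical isolates. MIC was taken as the lowest concentration giving complete inhibition of bacterial growth after incubation at 35 °C for 18-24 h.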

Question: Which MIC does the source give for `C[C@H]1COc2c(N3CCN(C)CC3)c(F)cc3c(=O)c(C(=O)O)cn1c23.C[C@H]1COc2c(N3CCN(C)CC3)c(F)cc3c(=O)c(C(=O)O)cn1c23.O` [LEVOFLOXACIN] here?
Answer: 8 µg/mL

What follows are molecules tested on Staphylococcus epidermidis (assay: Antimicrobial activity against extended spectrum beta-lactamases-producing methicillin-sensitive Staphylococcus epidermidis 10-11 after 18-24 hrs by two-fold serial dilution method).
Assay type: functional
Procedure, shortened: as §1

Question: How did the MIC turn out when `C[C@H]1COc2c(N3CCN(C)CC3)c(F)cc3c(=O)c(C(=O)O)cn1c23.C[C@H]1COc2c(N3CCN(C)CC3)c(F)cc3c(=O)c(C(=O)O)cn1c23.O` [LEVOFLOXACIN] was run?
Answer: 128 µg/mL

The molecules below were run on Enterococcus faecalis (assay: Antimicrobial activity against Enterococcus faecalis 10-5 after 18-24 hrs by two-fold serial dilution method).
Assay type: functional
Procedure, shortened: as §1

Question: `C[C@H]1COc2c(N3CCN(C)CC3)c(F)cc3c(=O)c(C(=O)O)cn1c23.C[C@H]1COc2c(N3CCN(C)CC3)c(F)cc3c(=O)c(C(=O)O)cn1c23.O` [LEVOFLOXACIN] was tested. Which MIC did it give?
Answer: 8 µg/mL

The molecules below were run on Klebsiella pneumoniae (assay: Antimicrobial activity against extended spectrum beta-lactamases-producing Klebsiella pneumoniae 10-3 after 18-24 hrs by two-fold serial dilution method).
Assay type: functional
Procedure, shortened: as §1

Question: For `C[C@H]1COc2c(N3CCN(C)CC3)c(F)cc3c(=O)c(C(=O)O)cn1c23.C[C@H]1COc2c(N3CCN(C)CC3)c(F)cc3c(=O)c(C(=O)O)cn1c23.O` [LEVOFLOXACIN], which MIC is on record?
Answer: 8 µg/mL

Each molecule was assayed on Escherichia coli (assay: Antimicrobial activity against extended spectrum beta-lactamases-producing Escherichia coli 10-2 after 18-24 hrs by two-fold serial dilution method).
Assay type: functional
Procedure, shortened: as §1

Question: For `C[C@H]1COc2c(N3CCN(C)CC3)c(F)cc3c(=O)c(C(=O)O)cn1c23.C[C@H]1COc2c(N3CCN(C)CC3)c(F)cc3c(=O)c(C(=O)O)cn1c23.O` [LEVOFLOXACIN], which MIC is on record?
Answer: 16 µg/mL

The molecules below were run on Escherichia coli (assay: Antimicrobial activity against Escherichia coli 10-2 after 18-24 hrs by two-fold serial dilution method).
Assay type: functional
Procedure, shortened: as §1

Question: How did the MIC turn out when `C[C@H]1COc2c(N3CCN(C)CC3)c(F)cc3c(=O)c(C(=O)O)cn1c23.C[C@H]1COc2c(N3CCN(C)CC3)c(F)cc3c(=O)c(C(=O)O)cn1c23.O` [LEVOFLOXACIN] was run?
Answer: 0.25 µg/mL

What follows are molecules tested on Staphylococcus aureus (assay: Antimicrobial activity against Staphylococcus aureus ATCC […] after 18-24 hrs by two-fold serial dilution method).
Assay type: functional
Procedure, shortened: as §1

Question: For `C[C@H]1COc2c(N3CCN(C)CC3)c(F)cc3c(=O)c(C(=O)O)cn1c23.C[C@H]1COc2c(N3CCN(C)CC3)c(F)cc3c(=O)c(C(=O)O)cn1c23.O` [LEVOFLOXACIN], which MIC is on record?
Answer: 0.25 µg/mL

These molecules were tested on Enterococcus faecium (assay: Antimicrobial activity against Enterococcus faecium 10-5 after 18-24 hrs by two-fold serial dilution method).
Assay type: functional
Procedure, shortened: as §1

Question: Which MIC does the source give for `C[C@H]1COc2c(N3CCN(C)CC3)c(F)cc3c(=O)c(C(=O)O)cn1c23.C[C@H]1COc2c(N3CCN(C)CC3)c(F)cc3c(=O)c(C(=O)O)cn1c23.O` [LEVOFLOXACIN] here?
Answer: 32 µg/mL
